The source made the active and inactive calls. The rule behind the calls is not given here.
Assays:
T47D [1] = test: Effect on cellular respiration in human T47D cells assessed as decrease in oxygen consumption at 10 uM; format: functional
Outline: (§1)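 Oxygen consumption of intact T47D cells monitored with a Clark-type electrode. Rate with compound expressed as % control (compound rate/control rate). n = 3; FCCP run as positive control.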

[2] = molecular target: T1, Hypoxia inducible factors; HIF-1-alpha, HIF-2-alpha (Homo sapiens, UniProt Q16665+Q99814); test: Inhibition of HIF1-mediated proliferation of hypoxia-stimulated human SK-BR-3 cells at 0.31 to 20 uM after 48 hrs by SRB assay; format: cell-based
Outline: (§2)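 Exponentially growing cells were seeded at 30,000/well and held overnight at 37 °C in DMEM/F12 with 10% FBS and pen/strep. Compound (0.31–20 µM) was added in serum-free medium for 48 h. Viability was read by sulforhodamine B. % Inhibition = [1 − (ODtreated/ODcontrol)] × 100, from triplicate wells.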

[3] = molecular target: T1, Hypoxia inducible factors; HIF-1-alpha, HIF-2-alpha; test: Inhibition of hypoxia-induced HIF1 activation in human PC3 cells by HRE3-TK-luciferase reporter gene assay; format: cell-based; conditions: pc-3
Outline: (§3)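 HIF-1 activity measured with the pHRE3-TK-Luc luciferase reporter in PC-3 cells. Cycloheximide 100 µM served as the positive control. Run in triplicate, representative of two independent experiments. IC50 reported with 95% CI.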

[4] = molecular target: T1, Hypoxia inducible factors; HIF-1-alpha, HIF-2-alpha; test: Inhibition of 1, 10-phenanthroline-induced HIF1 activation in human PC3 cells by HRE3-TK-luciferase reporter gene assay; format: cell-based; conditions: pc-3; outline: as §3
T47D [5] = test: Induction of state 4 respiration of human T47D cells; format: functional, cell-based
Outline: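 T47D respiration measured by Clark-type electrode. Oligomycin (1 µM final) added to establish state 4 respiration, then compound added at specified concentrations to test resumption of oxygen consumption; FCCP used as positive control.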

[6] = molecular target: T1, Hypoxia inducible factors; HIF-1-alpha, HIF-2-alpha; test: Inhibition of HIF1-mediated proliferation of hypoxia-stimulated human SK-BR-3 cells at 20 uM after 48 hrs by SRB assay; format: cell-based; outline: as §2
T47D [7] = test: Effect on cellular respiration in human T47D cells assessed as decrease in oxygen consumption at 10 uM n presence of mitochondrial uncoupler FCCP; format: functional, cell-based
[8] = molecular target: T1, Hypoxia inducible factors; HIF-1-alpha, HIF-2-alpha; test: Inhibition of hypoxia-induced HIF1 activation in human T47D cells by HRE3-TK-luciferase reporter gene assay; format: cell-based
[9] = molecular target: T1, Hypoxia inducible factors; HIF-1-alpha, HIF-2-alpha; test: Inhibition of HIF1-mediated proliferation of hypoxia-stimulated human T47D cells at 0.31 to 20 uM after 48 hrs by SRB assay; format: cell-based; outline: as §2
[10] = molecular target: T1, Hypoxia inducible factors; HIF-1-alpha, HIF-2-alpha; test: Inhibition of HIF1-mediated secreted VEGF expression in hypoxia-stimulated human T47D cells by […]; format: cell-based
Outline: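 T47D cells treated with compound (1, 3, 10 µM) under hypoxia (1% O2, 16 h). Secreted VEGF in conditioned medium quantified by ELISA and normalized to cellular protein (micro BCA). n = 3 from one experiment, representative of two. One-way ANOVA with Bonferroni post hoc.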

[11] = molecular target: T1, Hypoxia inducible factors; HIF-1-alpha, HIF-2-alpha; test: Inhibition of HIF1-mediated proliferation of hypoxia-stimulated human SK-BR-3 cells after 48 hrs by SRB assay; format: cell-based; outline: as §2
MDA-MB-231 [12] = test: Inhibition of human MDA-MB-231 cell migration at 5 to 20 uM after 22 hrs under hypoxic condition; format: functional, cell-based
Outline: (§4)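 Confluent MDA-MB-231 monolayers were scratched with pipet tips. Compound (5 or 20 µM) was added for 22 h under normoxia (95% air:5% CO2) or hypoxia (1% O2:94% N2:5% CO2). Cells were then fixed, stained and imaged. Parallel viability was checked by sulforhodamine B, as % of untreated control under matching oxygen conditions.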

T47D [13] = test: Cytotoxicity against human T47D cells; format: cell-based
[14] = molecular target: T1, Hypoxia inducible factors; HIF-1-alpha, HIF-2-alpha; test: Inhibition of HIF1-mediated proliferation of hypoxia-stimulated human MDA-MB-231 cells after 48 hrs by SRB assay; format: cell-based; outline: as §2
[15] = molecular target: T1, Hypoxia inducible factors; HIF-1-alpha, HIF-2-alpha; test: Inhibition of HIF1-mediated proliferation of hypoxia-stimulated human T47D cells up to 20 uM after 16 hrs by SRB assay; format: cell-based
Outline: (§5)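 Short-term viability: cells exposed to compound at up to 20 µM for 16 h under hypoxia (1% O2), then read by sulforhodamine B and expressed as % inhibition of untreated control.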

T47D [16] = test: Decrease in mitochondrial membrane potential in human T47D cells 1 to 10 uM after 15 mins by TMRM assay; format: functional, cell-based
Outline: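 T47D cells seeded at 100,000/well on chambered coverglass overnight, then switched to TES buffer (20 mM, pH 7.3) with salts, 5 mM glucose, 0.3% BSA and 2 nM TMRM. Loaded 1 h 15 min at 37 °C, then compound added for 15 min. Live-cell epifluorescence imaging; FCCP as reference.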

[17] = molecular target: T1, Hypoxia inducible factors; HIF-1-alpha, HIF-2-alpha; test: Inhibition of HIF1-mediated proliferation of hypoxia-stimulated human PC3 cells at 0.31 to 20 uM after 48 hrs by SRB assay; format: cell-based; conditions: PC-3; outline: as §2
[18] = molecular target: T1, Hypoxia inducible factors; HIF-1-alpha, HIF-2-alpha; test: Inhibition of HIF1-mediated proliferation of hypoxia-stimulated human MDA-MB-231 cells up to 20 uM after 16 hrs by SRB assay; format: cell-based; outline: as §5
[19] = molecular target: T1, Hypoxia inducible factors; HIF-1-alpha, HIF-2-alpha; conditions: T47D, at 1 to 10 µM
[20] = molecular target: T1, Hypoxia inducible factors; HIF-1-alpha, HIF-2-alpha; test: Inhibition of HIF1-mediated proliferation of hypoxia-stimulated human MDA-MB-231 cells at 20 uM after 48 hrs by SRB assay; format: cell-based; outline: as §2
[21] = molecular target: T1, Hypoxia inducible factors; HIF-1-alpha, HIF-2-alpha; test: Inhibition of HIF1-mediated proliferation of hypoxia-stimulated human SK-BR-3 cells up to 20 uM after 16 hrs by SRB assay; format: cell-based; outline: as §5
MDA-MB-231 [22] = test: Inhibition of human MDA-MB-231 cell migration at 5 to 20 uM after 22 hrs under normoxic condition; format: functional, cell-based; outline: as §4
[23] = molecular target: T1, Hypoxia inducible factors; HIF-1-alpha, HIF-2-alpha; test: Inhibition of HIF1-mediated proliferation of hypoxia-stimulated human T47D cells at 20 uM after 48 hrs by SRB assay; format: cell-based; outline: as §2
[24] = molecular target: T1, Hypoxia inducible factors; HIF-1-alpha, HIF-2-alpha; test: Inhibition of 1, 10-phenanthroline-induced HIF1 activation in human T47D cells by HRE3-TK-luciferase reporter gene assay; format: cell-based
[25] = molecular target: T1, Hypoxia inducible factors; HIF-1-alpha, HIF-2-alpha; test: Inhibition of HIF1-mediated proliferation of hypoxia-stimulated human PC3 cells at 20 uM after 48 hrs by SRB assay; format: cell-based; conditions: PC-3; outline: as §2
[26] = molecular target: T1, Hypoxia inducible factors; HIF-1-alpha, HIF-2-alpha; test: Inhibition of HIF1-mediated proliferation of hypoxia-stimulated human PC3 cells up to 20 uM after 16 hrs by SRB assay; format: cell-based; conditions: PC-3; outline: as §5
[27] = molecular target: T1, Hypoxia inducible factors; HIF-1-alpha, HIF-2-alpha; test: Inhibition of HIF1-mediated proliferation of hypoxia-stimulated human MDA-MB-231 cells at 0.31 to 20 uM after 48 hrs by SRB assay; format: cell-based; outline: as §2
T47D [28] = test: Effect on cellular respiration in human T47D cells assessed as increase in oxygen consumption at 1 uM in presence of mitochondrial uncoupler FCCP; format: functional, cell-based
T47D [29] = test: Effect on cellular respiration in human T47D cells assessed as increase in oxygen consumption at 1 uM; format: functional; outline: as §1
[30] = molecular target: T1, Hypoxia inducible factors; HIF-1-alpha, HIF-2-alpha; test: Inhibition of HIF1-mediated proliferation of hypoxia-stimulated human PC3 cells after 48 hrs by SRB assay; format: cell-based; conditions: PC-3; outline: as §2
[31] = molecular target: T1, Hypoxia inducible factors; HIF-1-alpha, HIF-2-alpha; test: Inhibition of HIF1-mediated migration of human MDA-MB-231 cells at 20 uM by wound healing assay; format: cell-based; outline: as §4

CCC(C)C(=O)c1c(O)c(CC=C(C)C)c(O)c2c(C(CC)OC(C)=O)cc(=O)oc12 (centres undefined)
inhibition at 10 µM (T47D [1]): 50% | inhibition [2]: 50% | IC50 [3]: 2 µM | IC50 [4]: 6.5 µM | Activity (T47D [5]): Active | inhibition [6]: 53% | Activity (T47D [7]): Active | IC50 [8]: 0.96 µM | inhibition [9]: 50% | inhibition [10]: Dose-dependent effect | inhibition [11]: Dose-dependent effect | Activity (MDA-MB-231 [12]): Active | IC50 (T47D [13]): > 20 µM | inhibition [14]: Dose-dependent effect | inhibition [15]: < 30% | inhibition (T47D [16]): Active | inhibition [17]: 40% | inhibition [18]: < 30% | inhibition [19]: inactive | inhibition [20]: 52% | inhibition [21]: < 30% | Activity (MDA-MB-231 [22]): Active | inhibition [23]: 54% | IC50 [24]: 0.89 µM | inhibition [25]: 40% | inhibition [26]: < 30% | inhibition [27]: 50% | Activity (T47D [28]): Active | Activity (T47D [29]): 30% | inhibition [30]: Dose-dependent effect | inhibition [31]: 25%

N#CC(C#N)=NNc1ccc(OC(F)(F)F)cc1
IC50 [8]: 0.51 µM | inhibition [19]: Active | IC50 [24]: 0.31 µM

Reference: ChEMBL document CHEMBL1641385, “Mammea E/BB, an isoprenylated dihydroxycoumarin protonophore that potently uncouples mitochondrial electron transport, disrupts hypoxic signaling in tumor cells” (J Nat Prod, 2010)
